Assays:
Rattus norvegicus [1] = experiment: % inhibition of AI pressor response at 60 minutes after intravenous administration of 0.5 micro mol/kg of compound in rat; assay type: functional
How it was run: (§1)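 Normotensive rats given intravenous angiotensin I challenges to raise mean arterial pressure. Compound dosed intravenously at 0.5 μmol/kg. Pressor response measured before dosing (control) and at set times afterward. Percent change from the control response taken as % inhibition. Maximal response usually seen about 2 min after dosing.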

Rattus norvegicus [2] = experiment: % inhibition of AI pressor response at 2 minutes after intravenous administration of 0.5 micro mol/kg of compound in rat; assay type: functional; how it was run: as §1
Rattus norvegicus [3] = experiment: % inhibition of AI pressor response at 30 minutes after intravenous administration of 0.5 micro mol/kg of compound in rat; assay type: functional; how it was run: as §1
Rattus norvegicus [4] = experiment: Decreased Mean arterial pressure (MAP) in rat after single oral dose of 30 umol/kg; assay type: functional, Artery
How it was run: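 Conscious sodium-depleted spontaneously hypertensive rats, n = 7 per group. Single oral dose of 30 μmol/kg (~12 mg/kg); vehicle 5% NaHCO3. Mean arterial pressure followed as change from pre-dose baseline over 24 h.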

Rattus norvegicus [5] = experiment: % inhibition of AI pressor response at 120 minutes after intravenous administration of 0.5 micro mol/kg of compound in rat; assay type: functional; how it was run: as §1
[6] = biological target: T1, Angiotensin-converting enzyme (Oryctolagus cuniculus, UniProt P12822); experiment: In vitro inhibition of ACE (Angiotensin I converting enzyme) isolated from rabbit lung extract; settings: read-out: I50
T1 sequence (P12822 whole entry): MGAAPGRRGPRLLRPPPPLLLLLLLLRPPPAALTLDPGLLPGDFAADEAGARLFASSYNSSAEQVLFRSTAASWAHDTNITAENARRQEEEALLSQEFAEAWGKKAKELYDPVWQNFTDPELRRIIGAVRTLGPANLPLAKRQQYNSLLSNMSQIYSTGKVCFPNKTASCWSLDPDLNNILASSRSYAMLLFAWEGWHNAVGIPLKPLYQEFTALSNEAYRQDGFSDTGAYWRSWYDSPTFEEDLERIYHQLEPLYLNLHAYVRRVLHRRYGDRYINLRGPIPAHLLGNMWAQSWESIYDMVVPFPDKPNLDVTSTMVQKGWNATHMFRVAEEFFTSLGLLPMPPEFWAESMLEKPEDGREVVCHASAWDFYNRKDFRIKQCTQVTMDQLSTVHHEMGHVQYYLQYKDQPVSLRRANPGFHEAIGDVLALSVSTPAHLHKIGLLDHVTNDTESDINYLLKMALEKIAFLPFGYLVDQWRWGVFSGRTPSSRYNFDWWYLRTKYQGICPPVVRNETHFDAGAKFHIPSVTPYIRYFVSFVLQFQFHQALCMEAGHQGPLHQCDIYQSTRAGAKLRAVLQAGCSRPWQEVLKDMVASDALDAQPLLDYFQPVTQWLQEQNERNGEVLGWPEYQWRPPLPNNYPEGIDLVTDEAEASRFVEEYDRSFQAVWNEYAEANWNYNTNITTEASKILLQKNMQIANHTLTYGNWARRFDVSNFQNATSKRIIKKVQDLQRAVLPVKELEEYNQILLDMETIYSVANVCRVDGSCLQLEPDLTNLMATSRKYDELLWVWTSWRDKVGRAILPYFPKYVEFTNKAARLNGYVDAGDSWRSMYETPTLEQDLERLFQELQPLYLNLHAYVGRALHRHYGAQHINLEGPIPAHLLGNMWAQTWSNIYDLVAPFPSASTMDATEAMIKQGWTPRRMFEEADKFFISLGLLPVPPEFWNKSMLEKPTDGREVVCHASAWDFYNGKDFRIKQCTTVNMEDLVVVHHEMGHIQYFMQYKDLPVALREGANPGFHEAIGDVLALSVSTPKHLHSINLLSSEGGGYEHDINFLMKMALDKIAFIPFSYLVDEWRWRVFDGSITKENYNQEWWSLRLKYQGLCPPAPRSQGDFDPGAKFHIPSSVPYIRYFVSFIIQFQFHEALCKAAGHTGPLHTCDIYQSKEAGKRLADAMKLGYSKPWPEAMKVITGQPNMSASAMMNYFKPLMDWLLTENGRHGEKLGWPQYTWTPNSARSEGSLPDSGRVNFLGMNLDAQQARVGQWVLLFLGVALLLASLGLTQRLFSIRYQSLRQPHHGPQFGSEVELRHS
How it was run: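 Enzyme source is rabbit lung extract; substrate hippuryl-L-histidyl-L-leucine (HHL); I50 reported.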

Neprilysin = biological target: T2, Neprilysin (Rattus norvegicus, UniProt P07861); experiment: In vitro inhibition of neutral endopeptidase purified from rat kidney using fluorimetry assay; settings: read-out: I50
T2 sequence (P07861 whole entry): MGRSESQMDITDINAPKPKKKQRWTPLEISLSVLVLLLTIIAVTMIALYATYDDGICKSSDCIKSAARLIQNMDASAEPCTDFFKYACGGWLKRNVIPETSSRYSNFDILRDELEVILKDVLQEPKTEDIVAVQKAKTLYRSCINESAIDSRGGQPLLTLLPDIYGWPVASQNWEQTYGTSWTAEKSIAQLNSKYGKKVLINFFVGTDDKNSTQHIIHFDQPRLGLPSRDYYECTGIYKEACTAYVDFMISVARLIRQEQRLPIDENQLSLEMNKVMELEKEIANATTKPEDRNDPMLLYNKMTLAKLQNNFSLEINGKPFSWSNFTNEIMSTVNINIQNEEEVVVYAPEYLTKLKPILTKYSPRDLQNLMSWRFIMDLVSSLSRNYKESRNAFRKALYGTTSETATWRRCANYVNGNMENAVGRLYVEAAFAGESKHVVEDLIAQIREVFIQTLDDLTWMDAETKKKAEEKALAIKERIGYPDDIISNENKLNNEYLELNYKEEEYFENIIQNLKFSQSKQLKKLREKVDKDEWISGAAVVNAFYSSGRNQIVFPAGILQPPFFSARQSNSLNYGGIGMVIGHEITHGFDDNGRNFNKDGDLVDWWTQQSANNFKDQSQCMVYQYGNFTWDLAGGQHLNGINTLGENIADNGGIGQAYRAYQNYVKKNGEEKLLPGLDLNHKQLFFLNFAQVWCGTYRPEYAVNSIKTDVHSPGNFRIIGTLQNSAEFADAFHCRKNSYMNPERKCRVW
How it was run: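 Enzyme from purified rat kidney; fluorometric read-out with dansyl-Gly-Phe-Arg as substrate; I50 reported.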

Rattus norvegicus [7] = experiment: 50% inhibition of the AI pressor response in normotensive rat after intravenous administration at a dose 0.5 umol/kg; assay type: functional

| IC50 [6] | IC50 (Neprilysin) | Compound | Inhibition (Rattus norvegicus [1]) | Inhibition (Rattus norvegicus [2]) | Inhibition (Rattus norvegicus [3]) | MAP (Rattus norvegicus [4]) | Inhibition (Rattus norvegicus [5]) | ED50 (Rattus norvegicus [7]) |
| --- | --- | --- | --- | --- | --- | --- | --- | --- |
| – | – | O=C(N[C@H]1CCC[C@H]2CC[C@@H](C(=O)O)N2C1=O)[C@@H](S)Cc1ccccc1 | 3% | 75% | 34% | – | – | – |
| – | – | CCC(=O)O[C@@H](O[P@](=O)(CCCCc1ccccc1)CC(=O)N1C[C@H](C2CCCCC2)C[C@H]1C(=O)O)C(C)C [FOSINOPRIL] | – | – | – | 20 mmHg | – | – |
| – | – | O=C(N[C@H]1CCC[C@H]2CCC[C@@H](C(=O)O)N2C1=O)[C@@H](S)Cc1ccccc1 | 35% | 71% | 65% | – | 11% | – |
| 8 nM | 9 nM | CCOC(C)=O.O=C(N[C@H]1CCO[C@H]2CCC[C@@H](C(=O)O)N2C1=O)[C@@H](S)Cc1ccccc1 | – | 83% | 3% | – | – | 0.05 µmol/kg |
| 4 nM | 4 nM | O=C(N[C@H]1CCS[C@H]2CC[C@@H](C(=O)O)N2C1=O)[C@@H](S)Cc1ccccc1 | 60% | 82% | 76% | – | 25% | 0.03 µmol/kg |
| 7 nM | 26 nM | O=C(N[C@H]1CCO[C@H]2CC[C@@H](C(=O)O)N2C1=O)[C@@H](S)Cc1ccccc1 | 3% | 79% | 63% | – | – | 0.06 µmol/kg |
| 5 nM | 42 nM | CCOC(C)=O.O=C(N[C@H]1CS[C@H]2CCC[C@@H](C(=O)O)N2C1=O)[C@@H](S)Cc1ccccc1 | – | 78% | 3% | – | – | 0.23 µmol/kg |
| 5 nM | 8 nM | O=C(N[C@H]1CCS[C@H]2CCC[C@@H](C(=O)O)N2C1=O)[C@@H](S)Cc1ccccc1 [OMAPATRILAT] | 60% | 76% | 66% | 40 mmHg | 58% | 0.07 µmol/kg |

— ChEMBL document CHEMBL1130034, “Dual metalloprotease inhibitors: mercaptoacetyl-based fused heterocyclic dipeptide mimetics as inhibitors of angiotensin-converting enzyme and neutral endopeptidase” (J Med Chem, 1997)
